The values that follow come from ChEMBL document CHEMBL3870319, “Synthesis and biological evaluation of rhein amides as inhibitors of osteoclast differentiation and bone resorption” (Eur J Med Chem, 2016).

Series [1] is described as follows: Cytotoxicity against C57/BL6 mouse primary BMDM assessed as cell viability at 5 uM after 2 days in presence of M-CSF by MTT assay relative to control. The format is toxicity. The following applies: primary bone marrow-derived macrophages (BMDM), read-out: Activity. The method in brief: (§1)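 Primary BMMs were obtained by flushing femur and tibia marrow of 4-week-old male C57BL/6 mice, culturing it overnight, then expanding the non-adherent cells with 30 ng/mL M-CSF to 90% confluence. They were seeded at 3×10^3 cells/well in full α-MEM with 30 ng/mL M-CSF. Next day, compound was added in triplicate for two days. MTT (5 mg/mL) was added for 2 h at 37°C, crystals were dissolved in DMSO, and OD was read at 570 nm. Viability is relative to untreated control (100%).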
(Tetrazolium assays rely on reduction of a dye to a coloured formazan, in cell work by metabolically active cells.)

A short description of series [2]: (§2) Inhibition of RANKL/M-CSF-induced osteoclastogenesis in C57/BL6 mouse primary BMDM assessed as reduction in TRAP activity using pNPP as substrate after 2 days by colorimetric assay. The format is functional. Put shortly:
(§3)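 BMMs at 3×10^3 cells/well exposed to 30 ng/mL M-CSF plus 50 ng/mL RANKL with compound in triplicate for two days. PBS-washed cells lysed 15 min at 37°C; lysate incubated 45 min with p-NPP in presence of disodium tartrate, stopped with NaOH, OD read at 405 nm, normalized to BCA protein; inhibition relative to control.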

In series [3] the test system is BMDM. The series can be described thus: Inhibition of RANKL/M-CSF-induced osteoclastogenesis in C57/BL6 mouse primary BMDM assessed reduction in TRAP-positive multinucleated cells at 5 uM after 5 days. The format is functional. Put shortly:
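Mouse C57BL/6 BMMs were adhered overnight in M-CSF medium, then cultured with 30 ng/mL M-CSF plus 50 ng/mL RANKL and compound for five days, with medium changed every two days. Cells were TRAP-stained with a leukocyte acid phosphatase kit, and TRAP-positive cells with ≥3 nuclei were counted as osteoclasts. Counts are expressed as percent of control, from at least three experiments.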

Series [4] in a line: Induction of C57/BL6 mouse primary BMDM proliferation assessed at 5 uM after 2 days by MTT assay relative to control. Conditions: 48 h. The method in brief: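 BMMs from femur/tibia marrow of 4-week-old male C57BL/6 mice, expanded in α-MEM/10% FBS with 30 ng/mL M-CSF. Seeded at 3×10^3 cells/well, treated next day in triplicate for two days with M-CSF present. MTT (5 mg/mL stock) for 2 h at 37°C, crystals dissolved in DMSO, OD 570 nm; viability relative to untreated control.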

Series [5] deals with BMDM. The series is described as §2. Type of series: functional. Put shortly:
as §3

For series [6], the species on record is Mus musculus. Briefly: Cytotoxicity against C57/BL6 mouse primary BMDM assessed as cell viability at 7.5 uM after 2 days in presence of M-CSF by MTT assay. The format is toxicity. The following applies: 48 h. Put shortly:
as §1

Series [7] deals with BMDM. The series can be described thus: Inhibition of RANKL/M-CSF-induced bone resorption of osteoclast in C57/BL6 mouse primary BMDM cultured on bovine femur bone slices assessed as reduction in bone resorption area at 5 uM after 5 days by toluidine blue staining based microscopy. Type of series: functional. Put shortly:
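BMMs seeded on bovine femur bone slices; next day induced with 30 ng/mL M-CSF plus 50 ng/mL RANKL with compound for five days, medium changed every two days. Cells fixed in 2.5% glutaraldehyde, slices stained with 0.5% toluidine blue, imaged at 200×; pit area from three random fields per slice, expressed as % of control.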

Series [8] is filed under the species Mus musculus. Briefly: Inhibition of RANK/RANKL/NFATc1 signalling pathway in M-CSF-stimulated C57/BL6 mouse primary BMDM assessed as reduction in NFATc1 mRNA level at 5 uM by qRT-PCR analysis. The method in brief: (§4)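 BMMs treated with M-CSF and/or RANKL alone or with 5 µM compound; mRNA for NFATc1, c-fos, TRAP, MMP-9 and cathepsin K measured by SYBR Green qRT-PCR, normalized to β-actin, expressed as fold change versus control cells; mean ± S.D. of triplicate measurements per cDNA sample.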

The species named for series [9] is Mus musculus. Briefly: Inhibition of RANK/RANKL/NFATc1 signalling pathway in M-CSF-stimulated C57/BL6 mouse primary BMDM assessed as reduction in c-FOS mRNA level at 5 uM by qRT-PCR analysis. The method in brief:
as §4
(In general: Real-time PCR tracks product formation cycle by cycle.)

Series [10] is filed under the species Mus musculus. Briefly: Inhibition of RANK/RANKL/NFATc1 signalling pathway in M-CSF-stimulated C57/BL6 mouse primary BMDM assessed as reduction in TRAP mRNA level at 5 uM by qRT-PCR analysis. Put shortly: as §4
The species named for series [11] is Mus musculus. Briefly: Inhibition of RANK/RANKL/NFATc1 signalling pathway in M-CSF-stimulated C57/BL6 mouse primary BMDM assessed as reduction in MMP9 mRNA level at 5 uM by qRT-PCR analysis. The method in brief: as §4
The species named for series [12] is Mus musculus. Briefly: Inhibition of RANK/RANKL/NFATc1 signalling pathway in M-CSF-stimulated C57/BL6 mouse primary BMDM assessed as reduction in cathepsin K mRNA level at 5 uM by qRT-PCR analysis. Put shortly:
as §4

The species named for series [13] is Mus musculus. Briefly: Cytotoxicity against mouse MC3T3-E1 cells assessed as reduction in cell viability at 5 uM after 2 days in presence of M-CSF by MTT assay. The following applies: mc3t3-e1, 48 h. The format is toxicity, cell-based. Put shortly: (§5)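 MTT viability in MC3T3-E1 preosteoblasts (ATCC) or C57BL/6-derived mouse MSCs grown in α-MEM with 10% FBS and penicillin/streptomycin at 37°C, 5% CO2. Compound at indicated concentrations for 2 days, then MTT read. Viability expressed relative to control, mean ± SD of triplicates.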

The species named for series [14] is Mus musculus. Briefly: Cytotoxicity against C57/BL6 mouse MSC assessed as reduction in cell viability at 5 uM after 2 days in presence of M-CSF by MTT assay. The format is toxicity. Conditions: 48 h. The method in brief: as §5

Activity calls are given as the source filed them. The calls are words filed in the database; no cut-off is given here.

`CCN1CCN(C(=O)c2cc(O)c3c(c2)C(=O)c2cccc(O)c2C3=O)CC1`: the viability at 48 h, 5 µM in series [1] was determined as 24%.

In the case of `O=C(Nc1ccc(C(F)(F)F)cc1Cl)c1cc(O)c2c(c1)C(=O)c1cccc(O)c1C2=O`, the viability at 48 h, 5 µM in series [1] was 17%.

Turning to `CC(=O)Oc1cccc2c1C(=O)c1c(OC(C)=O)cc(C(=O)Nc3ccc(C)cc3)cc1C2=O`, the viability at 48 h, 5 µM in series [1] came out at 28%.

As to `Cc1ccc(NC(=O)c2cc(O)c3c(c2)C(=O)c2cccc(O)c2C3=O)cc1`, the viability at 48 h, 5 µM in series [1] worked out at 62%.

For the molecule `O=C1c2cccc(O)c2C(=O)c2c(O)cc(C(=O)N3CCC(CO)CC3)cc21`, the viability at 48 h, 5 µM in [1] is 79%. Also, the “inhibition (INH)” value in series [2] was found to be 85%.

In the case of `CC(=O)Oc1cccc2c1C(=O)c1c(OC(C)=O)cc(C(=O)N3CCC(C)CC3)cc1C2=O`, in [1], the viability at 48 h, 5 µM was found to be 8%.

As to `CC(=O)Oc1cccc2c1C(=O)c1c(OC(C)=O)cc(C(=O)Nc3ccc(C(F)(F)F)cc3Cl)cc1C2=O`, the viability at 48 h, 5 µM in series [1] stood at 17%.

With `CC(=O)Oc1cccc2c1C(=O)c1c(OC(C)=O)cc(C(=O)Nc3ccc(C)c(Cl)c3)cc1C2=O`, the viability at 48 h, 5 µM in series [1] came to 75%. For the same molecule, in series [2], the “inhibition (INH)” value was 0%.

On to `O=C(NCCN1CCOCC1)c1cc(O)c2c(c1)C(=O)c1cccc(O)c1C2=O`, for which, in [1], the viability at 48 h, 5 µM amounted to 15%.

Regarding `Cc1cc(O)c2c(c1)C(=O)c1cc(O)cc(O)c1C2=O` [EMODIN], the viability at 48 h, 5 µM in [1] is 109%. Besides, in [2], the “inhibition (INH)” value is reported as 45%. The inhibition entry in the series on BMDM [3] is “Active”. Moreover, the Activity result in series [4] is recorded as “Non-Toxic”.

Take `CN1CCN(C(=O)c2cc(O)c3c(c2)C(=O)c2cccc(O)c2C3=O)CC1`: in series [1], the viability at 48 h, 5 µM was 122%. For the same molecule, in series [2], the “inhibition (INH)” value is listed as 0%.

As to `CC(=O)Oc1cccc2c1C(=O)c1c(OC(C)=O)cc(C(=O)Nc3ccccc3)cc1C2=O`, in series [1], the viability at 48 h, 5 µM came out at 28%.

As for `CC(C)(O)C1CCN(C(=O)c2cc(O)c3c(c2)C(=O)c2cccc(O)c2C3=O)CC1`, the viability at 48 h, 5 µM in series [1] amounted to 92%. Moreover, the “inhibition (INH)” value in series [2] is 65%.

For the molecule `O=C1c2cccc(O)c2C(=O)c2c(O)cc(C(=O)N3CCC(N4CCOCC4)CC3)cc21`, the viability at 48 h, 5 µM in series [1] amounted to 92%. The “inhibition (INH)” value in series [2] is listed as 98%. The inhibition result in the series on BMDM [5] is “Dose-dependent effect”. Besides, the Activity entry in the series filed under Mus musculus [6], in the series filed under Mus musculus [13] and in the series filed under Mus musculus [14] was “Non-Toxic” each time. The inhibition result in the series on BMDM [3], with BMDM [7], in the series listed under Mus musculus [8], in the series filed under Mus musculus [9], in the series filed under Mus musculus [10] and in the series listed under Mus musculus [11] was “Active” in each case. Also, the inhibition entry in the series listed under Mus musculus [12] is “Active”.

As for `CC(=O)Oc1cccc2c1C(=O)c1c(OC(C)=O)cc(C(=O)Nc3cc(C(F)(F)F)ccn3)cc1C2=O`, the viability at 48 h, 5 µM in series [1] is 37%.

For `O=C(Nc1ccc(C(F)(F)F)cc1)c1cc(O)c2c(c1)C(=O)c1cccc(O)c1C2=O`, the viability at 48 h, 5 µM in series [1] came to 57%.

On to `CC1CCN(C(=O)c2cc(O)c3c(c2)C(=O)c2cccc(O)c2C3=O)CC1`, for which, in [1], the viability at 48 h, 5 µM is 103%. The “inhibition (INH)” value in series [2] worked out at 0%.

As to `CC(=O)Oc1cccc2c1C(=O)c1c(OC(C)=O)cc(C(=O)Nc3ccc(C(F)(F)F)cc3)cc1C2=O`, the viability at 48 h, 5 µM in [1] is 51%.

Consider `O=C(Nc1ccc(C(F)(F)F)cn1)c1cc(O)c2c(c1)C(=O)c1cccc(O)c1C2=O`, for which the viability at 48 h, 5 µM in series [1] was 49%.

As to `O=C(Nc1ccccc1)c1cc(O)c2c(c1)C(=O)c1cccc(O)c1C2=O`, the viability at 48 h, 5 µM in series [1] worked out at 53%.

Turning to `O=C(O)c1cc(O)c2c(c1)C(=O)c1cccc(O)c1C2=O` [RHEIN], the viability at 48 h, 5 µM in series [1] is 97%. For the same molecule, the “inhibition (INH)” value in [2] amounted to 47%. Also, in series [4], the Activity entry is given as “Non-Toxic”.

For the molecule `CC(=O)Oc1cccc2c1C(=O)c1c(OC(C)=O)cc(C(=O)Nc3ccc(C(F)(F)F)cn3)cc1C2=O`, the viability at 48 h, 5 µM in series [1] was 35%.
